5HT1a antag: antagonists of human 5-HT1a serotonin receptor; P08908; CHO 5-HT1a Ga15 NFAT-bla reporter, antagonist mode; inhibition, % at 10 µM; hit rate 0.68% among 62,000; AID 612;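 active means inhibition above the mean of all tested compounds plus 3 SD, cut at about 43% in these data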;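 further: receptor stimulated by 5-CT agonist at 100 nM near EC80; beta-lactamase reporter measured by ratiometric fluorescence of a cleavable substrate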
Target sequence (P08908 whole entry, looked up): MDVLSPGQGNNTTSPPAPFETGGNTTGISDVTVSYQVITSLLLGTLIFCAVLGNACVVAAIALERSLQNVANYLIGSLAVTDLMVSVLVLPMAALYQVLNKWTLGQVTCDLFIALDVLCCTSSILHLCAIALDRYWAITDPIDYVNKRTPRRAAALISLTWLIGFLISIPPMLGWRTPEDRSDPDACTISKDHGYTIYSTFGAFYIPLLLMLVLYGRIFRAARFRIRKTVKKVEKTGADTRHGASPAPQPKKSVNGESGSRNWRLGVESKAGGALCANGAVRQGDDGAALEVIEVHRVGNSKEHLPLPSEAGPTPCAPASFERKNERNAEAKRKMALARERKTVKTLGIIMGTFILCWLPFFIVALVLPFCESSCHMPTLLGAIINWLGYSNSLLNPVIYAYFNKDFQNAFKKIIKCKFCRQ
5HT1a ag: agonists of human 5-HT1a serotonin receptor; CHO 5-HT1a Ga15 NFAT-bla reporter, FRET ratio; 0% basal, 100% maximal reference agonist; hit rate 0.56% among 65,000; activation, % at 10 µM;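 active means activation above the screen-wide mean activation plus 3 SD, cut at about 19% in these data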;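 further: 0% = DMSO wells and 100% = 5-CT at EC100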
S1P1 ag-PAM: agonists and agonism potentiators of human S1P1 receptor; P21453; S1P1 CRE-bla cells, forskolin, beta-lactamase FRET, potentiator mode; S1P1 agonist co-added at EC20, 2 nM; 100% = saturating reference agonist, 0% = basal; activation, % at 9.5 µM; hit rate 0.57% among 56,000;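 active means activation above a cutoff set at the mean activation of all tested compounds plus 3 SD, cut at about 54% in these data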;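 further: forskolin at 4 µM as EC80 and the EC20 agonist is SEW2871; 100% = SEW2871 at its EC100 plus forskolin at EC80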
S1P3 ag: activates the human S1P3 receptor; Q99500; activation, % at 4.5 µM; S1P3 NFAT-BLA reporter cells, agonism, FRET ratio; relative to 1 µM S1P, basal subtracted; hit rate 0.1% among 60,000;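 active means activation above the screen-wide mean plus 3 SD, cut at about 4.5% in these data, passing the limit was not always enough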
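Benchmarks: high control 1 µM S1P / System: stable CHO line with human S1P3, Gα16, NFAT-BLA reporter / Dosing: single compound concentration, 4.5 µM final / Timing: 4 h compound at 37 °C, 2 h substrate at RT / Measured by: FRET β-lactamase substrate fluorescence, excitation 405 nm, 460/535 nm emission ratio, background-subtracted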
5HT1E ag: activates the human 5-HT1E serotonin receptor; P28566; CHO 5-HT1E Ga15 NFAT-bla reporter, FRET; 0% DMSO wells, 100% control agonist wells; activation, % at 6 µM; hit rate 0.69% among 65,000; AID 574;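 active means activation above a set limit, the screen-wide mean activation plus 3 SD, cut at about 8.5% in these data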;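 further: 100% = positive control agonist at 1 µM giving full maximal response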
HTR1E antagonist: 5-HT1E (human) receptor antagonism; inhibition, % at 6 µM; CHO 5-HT1E Ga15 NFAT-bla reporter, FRET, antagonist; hit rate 0.99% among 65,000; P28566;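 active means inhibition above a set limit, the mean inhibition across every tested compound plus 3 SD, cut at about 29% in these data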;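 further: signal is the 460 over 535 nm emission ratio of beta-lactamase substrate; 0% = agonist plus DMSO wells and 100% = wells without agonist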
* hit, by the source's call; · = no result given. Rows were chosen to be rich in hits. Some 3% of all compounds tested hit in one or more screens of this group.

SMILES | 5HT1a antag | 5HT1a ag | S1P1 ag-PAM | S1P3 ag | 5HT1E ag | HTR1E antagonist
CC(=O)Nc1cccc(-c2nc3ccc(NC(C)=O)cc3[nH]2)c1 | 0 | -1 | -3 | 0 | 0 | -5
O=C(COc1ccccc1)N(Cc1ccco1)C1CCS(=O)(=O)C1 (centres undefined) | -13 | 0 | -4 | 0 | 1 | -3
COc1ccc(C(=O)N2CC=C(c3ccccc3)CC2)cc1S(=O)(=O)N1CCOCC1 | -9 | -1 | 5 | 0 | 0 | -12
COc1cccc(NC(=O)CSc2nnnn2C(C)C)c1 | -3 | 0 | -20 | -1 | 0 | -3
O=CN1CCC(=O)N(Cc2ccccc2)c2ccccc21 | 5 | -3 | -6 | 0 | 0 | -16
COc1ccc(NC(=O)c2oc3ccc(S(=O)(=O)N4CCC5(CC4)OCCO5)cc3c2C)cc1 | -4 | -1 | 21 | -1 | 1 | -2
COc1ccc(-n2ncc3c(N4CCC(C)CC4)ncnc32)cc1 | 1 | 0 | -5 | -1 | 0 | 3
OCc1cn(-c2ccccc2)nc1-c1ccc(-c2nn(-c3ccccc3)cc2CO)cc1 | 7 | 1 | · | · | 0 | 9
CN(C)c1nc(N)nc(CSc2n[nH]c(-c3ccccc3)n2)n1 | -15 | -2 | -57 | 2 | 0 | 30*
O=C(NCc1ccccc1)N1CCN(c2ccccc2F)CC1 | -4 | 2 | 9 | 0 | 0 | 1
CC1=C(C(=O)N2CCCCC2)C(c2cccs2)C2=C(CCCC2=O)N1 (centres undefined) | -22 | -1 | -10 | 0 | 1 | 2
NC(=O)c1nsc(C(=O)N(CCc2ccccc2)C(C(=O)NC2CCCC2)c2ccco2)c1N (centres undefined) | 32 | -3 | -3 | 0 | -1 | 3
CCOC(=O)N1CCC(N2Cc3cccc(C(=O)O)c3C2=O)CC1 | -2 | 83* | -16 | -1 | 0 | -6
CCCCC(c1nnnn1CC1CCCO1)N1CCN(c2cccc(C)c2C)CC1 (centres undefined) | 38 | 1 | 14 | -1 | 38* | 3
O=C(CSc1nnc(COc2ccc(F)cc2)o1)N1c2ccccc2CCc2ccccc21 | 40 | -4 | 8 | -1 | 0 | 3
CC(=O)CC1(O)C(=O)N(CN2CCN(c3ccccc3)CC2)c2ccccc21 (centres undefined) | 12 | 0 | 14 | -1 | 15* | 19
COc1ccc(Cl)cc1NC(=O)CCN1CCN(c2ccccc2C)CC1 | 9 | 2 | · | · | 1 | -6
CCC(C)(C(=O)NC1CCCC1)N(Cc1ccco1)C(=O)c1ccc2c(c1)OCO2 (centres undefined) | 49* | -2 | 1 | -1 | 0 | -20
Cc1ccc(SCCNC(=O)C(CO)(CO)CO)cc1 | 8 | -2 | -14 | -2 | 0 | 4
COc1ccccc1-n1c(CNc2c(C)cccc2C)nnc1SCC(=O)N1CCOCC1 | -2 | -1 | -2 | 0 | -1 | 3
Cc1c(/C=N/n2cnnc2)c2ccccc2n1CCOc1ccc(Cl)cc1 | -7 | 3 | · | · | 1 | 33*
Cc1cc(NC(=O)CSc2nc(-c3ccco3)cc(C(F)(F)F)n2)no1 | 59* | -1 | 4 | -1 | -2 | 68*
CCCC(=O)NC(c1ccco1)c1cc(Cl)c2cccnc2c1O (centres undefined) | 29 | -5 | 28 | -2 | -1 | 5
COc1ccc(C2C=C(c3ccccc3)Nc3nc(CCCO)nn32)cc1 (centres undefined) | 13 | -2 | 8 | 0 | 0 | 24
Cc1ccc(-n2ncc3c(N4CCN(c5ccccc5)CC4)ncnc32)c(C)c1 | · | 1 | -7 | -5 | 1 | 51*
SMILES | 5HT1a antag | 5HT1a ag | S1P1 ag-PAM | S1P3 ag | 5HT1E ag | HTR1E antagonist
N#Cc1cc2c(=O)n3ccccc3nc2n(CCN2CCOCC2)c1=O | -5 | 4 | -36 | 0 | 28* | -5
CCC(=O)NCCc1cc2cc(C)c(C)cc2[nH]c1=O | 1 | 224* | -18 | -1 | 0 | -1
COc1cccc(OCCn2c(C)c(/C=N/n3cnnc3)c3ccccc32)c1 | 4 | -1 | -14 | 0 | 0 | 43*
CCc1ccc(-c2nc(CN3CCCC(C(=O)NCCc4ccc(OC)c(OC)c4)C3)c(C)o2)cc1 (centres undefined) | -1 | 37* | -14 | 0 | 2 | -17
CCCS(=O)(=O)N1CCN(Cc2ccco2)CC1 | 0 | -3 | -30 | -1 | -1 | 14
CCC(C)(C(=O)NC1CCCCC1)N(Cc1ccco1)C(=O)c1ccc2c(c1)OCO2 (centres undefined) | 44* | -1 | 3 | -1 | -1 | -6
COc1ccccc1-c1nnc2sc(-c3ccc(N(C)C)cc3)nn12 | 68* | -4 | -67 | -2 | 1 | 86*
N#Cc1cc2c(=O)n3ccccc3nc2n(Cc2cccnc2)c1=O | -47 | 37* | -49 | 7 | 8 | -10
COc1cc2[nH]c3c(=O)n(CCN4CCCCC4)cnc3c2cc1OC | 7 | 0 | -4 | -1 | 0 | -9
CCN(CCO)C1CC(=O)N(c2ccccc2C)C1=O (centres undefined) | 39 | 0 | 12 | -1 | 0 | 6
Cc1ccc(CNC(=O)c2cc3c(=O)n4cccc(C)c4nc3n(CC3CCCO3)c2=N)cc1 (centres undefined) | -15 | 3 | -36 | 1 | 2 | -18
COc1ccc(CCNC(=O)C2CCCN(Cc3nc(-c4ccccc4C)oc3C)C2)cc1OC (centres undefined) | -3 | 33* | -29 | 0 | 0 | -8
O=C(O)c1ccccc1C(=O)N1CCN(c2cccc(Cl)c2)CC1 | 21 | 4 | 12 | 0 | 45* | 1
CCOc1ccc(C(=O)Nc2ccc(Cl)cn2)cc1Cl | 10 | 0 | 73* | -1 | 1 | -1
CCOC(=O)c1c(C)[nH]c(C(C)=O)c1C | -11 | -1 | -26 | -1 | 0 | 5
O=C1CC(c2ccc(S(=O)(=O)N3CCCCC3)cc2)CN1 (centres undefined) | -2 | -1 | -14 | -1 | -1 | 0
Cc1ccc(-c2nnc(CSc3nnc4c5c(C)c(C)sc5nc(C(C)C)n34)o2)cc1 | -4 | -1 | -7 | 0 | -1 | -9
CCC(C)c1ccc2oc(-c3ccc(NC(=O)Cn4cnc5c(=O)n(C)c(=O)n(C)c54)cc3)nc2c1 (centres undefined) | 9 | 8 | 111* | 0 | 2 | -5
C=CCc1ccccc1OCC(O)CNC (centres undefined) | 7 | 0 | -15 | 0 | 9.4* | -4
CCOc1ccc(NC(=O)C2CCN(C(=O)NCc3ccccc3)CC2)cc1 | 2 | 0 | 6 | 0 | 0 | -1
CCOC(=O)C1CCc2sc(N)c(C#N)c21 (centres undefined) | 6 | -2 | · | -2 | 0 | -1
Nn1c(COc2ccccc2)nnc1SC(F)F | -4 | -1 | -4 | -1 | 0 | 0
CCCCCCNc1cc2n(c(=O)n1)CCc1cc(OC)c(OC)cc1-2 | 0 | 1 | -65 | -1 | 0 | 39*

Source: PubChem BioAssay
